# Screening results: PubChem, several laboratories
# PABP1 MLLE inh – inhibitors of PABP1 MLLE–PAM2 peptide binding, primary screen, biochemical, fluorescence polarization, FITC-PAM2, GST-MLLE | Polyadenylate-binding protein 1 (Homo sapiens), P11940 | AID 588489, 2011 | 0.36% of 360,000 active | inhibition, % at 20 µM; in the data active means inhibition above about 35%, passing the limit was not always enough;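 further: plate controls were DMSO wells with GST-MLLE for no effect and wells lacking GST-MLLE protein for full effect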
# Target sequence (P11940 whole entry, looked up): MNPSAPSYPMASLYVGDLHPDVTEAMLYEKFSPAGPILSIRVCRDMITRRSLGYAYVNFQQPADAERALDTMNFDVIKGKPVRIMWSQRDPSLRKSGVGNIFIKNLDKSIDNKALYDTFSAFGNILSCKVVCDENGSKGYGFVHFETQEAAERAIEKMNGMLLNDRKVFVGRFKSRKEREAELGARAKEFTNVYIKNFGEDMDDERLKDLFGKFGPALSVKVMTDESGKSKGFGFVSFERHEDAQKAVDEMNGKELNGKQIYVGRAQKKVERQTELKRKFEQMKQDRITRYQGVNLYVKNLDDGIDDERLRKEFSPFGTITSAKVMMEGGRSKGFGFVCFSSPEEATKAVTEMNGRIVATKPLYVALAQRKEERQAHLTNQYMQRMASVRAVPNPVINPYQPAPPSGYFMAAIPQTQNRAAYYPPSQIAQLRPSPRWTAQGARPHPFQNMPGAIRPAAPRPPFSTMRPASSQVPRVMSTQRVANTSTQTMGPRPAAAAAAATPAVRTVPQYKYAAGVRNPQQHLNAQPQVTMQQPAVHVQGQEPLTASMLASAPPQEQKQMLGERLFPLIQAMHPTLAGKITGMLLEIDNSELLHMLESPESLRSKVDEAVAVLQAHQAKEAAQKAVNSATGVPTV
# FID counter – compounds displacing fluorescent DNA intercalator, primary screen, artefact control for HCV NS3 helicase inhibitor project, biochemical, FID fluorescence; DNA fluorescent intercalator displacement; 0.17% of 290,000 active; inhibition, % at 7.9 µM; AID 1845, 2009; in the data active means inhibition above about 37%;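 further: 0% = vehicle and 100% = reference compound; higher means more ethidium bromide displaced from hairpin DNA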
# eIF4H FP inh – human eIF4H binding inhibitors, primary screen, translation initiation inhibitor project, biochemical, uHTS, fluorescence polarization. eIF4H fluorescence polarization binding assay. inhibition, % at 35 µM. AID 2012, 2009. 0.94% of 290,000 active. Eukaryotic translation initiation factor 4H (Homo sapiens), Q15056;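 further: calls also rest on retests at 20 µM and on dose response follow-up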
# NS3 helicase inh – inhibitors of HCV NS3 helicase, primary screen, biochemical, Cy5 molecular beacon fluorescence; AID 1800, 2009; NS3 helicase DNA unwinding; 0.56% of 290,000 active; inhibition, % at 10.9 µM;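 active means inhibition above the mean of all tested compounds plus 3 SD, set per campaign, cut at about 35% in these data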;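 further: 0% = DMSO wells and 100% = thioflavine S control wells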
#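 Measured by: Cy5 fluorescence, 0 and 60 min reads / Assay system: NS3 helicase fragment of HCV / Control set: low DMSO, high thioflavine S at 110 µM / Times: 1 h reaction at 25 °C, ATP-initiated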
# core dimer inh – inhibitors of HCV core protein dimerization, primary screen, biochemical, TR-FRET, high-throughput; TR-FRET GST/Flag-core106 dimerization, 1536-well; inhibition, % at 5 µM; 0.33% of 300,000 active; AID 1899, 2009;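 active means inhibition above the mean of all tested compounds plus 3 SD, set per screening campaign, cut at about 45% in these data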
#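 assay system = GST-tagged and Flag-tagged HCV core protein residues 1-106 | controls = unlabelled core106 and no-GST-core106 wells | incubation = compound-protein-antibody incubation 4 h at 22.5 °C | probe or stimulus = Eu donor and XL665 acceptor anti-tag antibodies | read-out = % inhibition based on acceptor/donor emission ratio | signal = TR-FRET 671 and 617 nm emission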
# PABP FP inh – PABP poly(A) RNA binding inhibitors, primary screen, biochemical, fluorescence polarization, uHTS; Polyadenylate-binding protein 1 (Homo sapiens), P11940; AID 2014, 2009; 1% of 290,000 active; inhibition, % at 35 µM;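 further: calls also rest on retests at 20 µM and on dose response follow-up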
# Numbers without * were called inactive; u = inconclusive; x = no result shown; + = active, no number. Hits are enriched below; roughly 2% of the tested compounds scored in any of these assays. Unless noted, how the calls were made is not given here.
SMILES,PABP1 MLLE inh,FID counter,eIF4H FP inh,NS3 helicase inh,core dimer inh,PABP FP inh
Cc1cc(=O)c2cc3nc(-c4cccnc4)oc3c(Br)c2o1,x,-6,97*,-8,-1,78*
Cc1cc2ccccc2n1CCNC(=O)C1CCCCC1,11,-10,19,-3,-1,-16
COc1ccc(CC(=O)N2CCc3cc(OC)c(OC)cc3C2C)c(OC)c1 (stereo unspecified),-7,-38,-2,1,2,4
O=C(Nc1ccc(NC(=S)NC(=O)c2cccs2)cc1)c1ccccc1,29,-3,1,6,5,8
CSc1ncc(Cl)c(C(=O)Nc2cccc(Cl)c2)n1,-3,-3,-4,5,-5,-5
Oc1[nH]c2ccccc2c1N=Nc1ccccc1Cl,4,x,x,x,x,x
COc1cc(NC(=S)Nc2ccc(N(C)C(C)=O)cc2)cc(OC)c1,36*,-3,1,-20,-4,-8
Cc1ccc(S(=O)(=O)n2cc(CO)c3ccccc32)cc1,1,x,x,x,x,x
COc1ccc(C(=O)NCc2nnc(SCC(=O)N3CCCC3)o2)cc1,-66,-7,-6,-6,-8,2
CCN1CCc2c(C#N)c(N3CCOCC3)nc(NCCO)c2C1,79*,0,41,6,-8,48
COC(=O)c1ccc(CC(=O)c2c(C)cc(O)cc2O)o1,1,-15,80*,35,-4,51*
CCN(CC)CCNC(=S)Nc1ccc2nc(N3CCN(C)CC3)cc(C)c2c1,13,44*,5,-1,-1,33
C=C(C)C(=O)Nc1cccc(C2=NOC3(C2)C[C@H](C(N)=O)N(C(=O)COc2ccc(Cl)cc2)C3)c1 (stereo partly specified),-6,x,86*,x,-203,50*
Cc1cccc(-c2noc(CCC(=O)N3CCN(c4cc(C)ccc4C)CC3)n2)c1,-2,x,x,x,x,x
COc1ccc(/C=C/C(=O)NCC(=O)N/N=C/c2cc(Br)ccc2OCc2ccccc2)cc1,-3,-2,2,-3,49*,-1
Fc1ccc(-c2nc3c(Cl)cc(C(F)(F)F)cn3c2Cl)cc1,43*,-8,u,15,1,2
CCSc1ncnc2c1sc1nc(-c3ccco3)c3c(c12)CC(C)(C)OC3,x,-3,19,27,65*,2
CC(C)n1c(Nc2ccccc2)nc2ccccc21,3,91*,5,-11,1,0
N#Cc1c(-c2ccncc2)c2c([nH]c1=S)CCCC2,27,0,-3,5,0,-2
CCc1ccccc1N(C(C)=O)c1nc(CCl)cs1,23,3,+,10,3,71
O=C(NCCC(=O)N(CCc1ccccc1)Cc1ccccc1)c1ccc([N+](=O)[O-])cc1,9,x,x,x,0,x
O=C1Nc2cc(Cl)cnc2N2CCCC12 (stereo unspecified),4,-7,61*,-5,3,-18
CC(C)C(=O)Nc1ccc2c(c1)nc(CCN1CCN(c3ccccn3)CC1)n2C,-1,-19,2,9,x,-7
NCc1cc2c3c(c1)CCCN3CCC2,36*,31,93*,-10,-2,115*
CC(C)NC(=O)C1(C)CCN1C/C=C/c1ccccc1 (stereo unspecified),2,x,x,x,x,x
Cc1cccn2c(=O)c3cc(S(=O)(=O)c4ccc(F)cc4)c(=N)n(Cc4ccco4)c3nc12,-9,-7,83*,10,16,65*
